Assay results: ChEMBL document CHEMBL4049441, “Transforming Sphingosine Kinase 1 Inhibitors into Dual and Sphingosine Kinase 2 Selective Inhibitors: Design, Synthesis, and in Vivo Activity” (J Med Chem, 2017)
Activity calls are given as the source filed them. The rule behind the calls is not given here.

Assays:
[1] = biological target: T1, Sphingosine kinase 2 (Homo sapiens) (UniProt Q9NRA0); assay: Inhibition of recombinant human SPHK2 assessed as residual activity at 0.3 uM using sphingosine as substrate after 30 mins in presence of gamma-[32P]-ATP by liquid scintillation counting relative to control
T1 sequence (whole entry): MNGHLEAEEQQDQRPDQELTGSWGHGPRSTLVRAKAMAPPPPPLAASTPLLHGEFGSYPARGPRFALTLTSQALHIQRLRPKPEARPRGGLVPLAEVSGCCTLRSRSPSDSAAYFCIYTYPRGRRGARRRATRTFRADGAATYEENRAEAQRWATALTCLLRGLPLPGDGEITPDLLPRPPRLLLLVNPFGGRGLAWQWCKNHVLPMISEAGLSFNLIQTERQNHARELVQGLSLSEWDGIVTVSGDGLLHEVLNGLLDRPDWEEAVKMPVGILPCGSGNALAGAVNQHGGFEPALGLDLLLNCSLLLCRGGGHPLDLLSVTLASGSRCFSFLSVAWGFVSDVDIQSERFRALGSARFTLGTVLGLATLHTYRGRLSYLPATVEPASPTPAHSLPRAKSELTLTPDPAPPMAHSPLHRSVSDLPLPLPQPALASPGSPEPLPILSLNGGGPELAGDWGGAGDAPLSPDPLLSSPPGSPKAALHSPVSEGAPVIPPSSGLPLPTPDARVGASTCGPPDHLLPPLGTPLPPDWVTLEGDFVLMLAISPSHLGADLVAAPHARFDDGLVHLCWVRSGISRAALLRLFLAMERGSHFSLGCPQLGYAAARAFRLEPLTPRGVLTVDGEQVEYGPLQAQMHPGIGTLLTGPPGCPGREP
Procedure, shortened: (§1)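 Recombinant human SphK1 or SphK2 from cell lysate, briefly incubated with or without compound at 0.3 μM, sphingosine (5 μM for SphK1, 10 μM for SphK2) and 250 μM γ-[³²P]ATP. Radiolabelled S1P extracted, resolved by TLC and counted by scintillation. Activity reported as % of no-inhibitor control; triplicate.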

Sphingosine kinase 2 [2] = biological target: T2, Sphingosine kinase 2 (Homo sapiens, UniProt Q9NRA0); assay: Inhibition of recombinant human SPHK2 at using sphingosine as substrate after 30 mins in presence of gamma-[32P]-ATP by liquid scintillation counting
T2 sequence (Q9NRA0 whole entry): T1 sequence (whole entry)

Sphingosine kinase 2 [3] = biological target: T3, Sphingosine kinase 2 (Mus musculus, UniProt Q9JIA7); assay: Inhibition of recombinant mouse SPHK2 using sphingosine as substrate in presence ATP
T3 sequence (Q9JIA7 whole entry): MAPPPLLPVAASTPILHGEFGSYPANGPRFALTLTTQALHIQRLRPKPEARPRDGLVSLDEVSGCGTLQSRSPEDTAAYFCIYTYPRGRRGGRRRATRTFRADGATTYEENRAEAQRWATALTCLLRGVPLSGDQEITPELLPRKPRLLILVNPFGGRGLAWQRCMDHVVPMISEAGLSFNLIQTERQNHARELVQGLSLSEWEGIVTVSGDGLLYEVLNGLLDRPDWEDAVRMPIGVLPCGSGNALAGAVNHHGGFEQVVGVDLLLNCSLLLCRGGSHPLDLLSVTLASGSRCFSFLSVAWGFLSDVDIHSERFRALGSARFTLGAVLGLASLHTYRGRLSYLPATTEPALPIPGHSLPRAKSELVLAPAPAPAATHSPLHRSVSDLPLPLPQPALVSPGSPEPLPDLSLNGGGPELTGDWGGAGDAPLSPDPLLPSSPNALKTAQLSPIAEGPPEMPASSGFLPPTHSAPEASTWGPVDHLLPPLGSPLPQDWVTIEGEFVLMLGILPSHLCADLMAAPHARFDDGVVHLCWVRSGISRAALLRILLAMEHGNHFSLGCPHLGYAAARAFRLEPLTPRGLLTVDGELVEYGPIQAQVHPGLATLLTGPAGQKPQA

Sphingosine kinase 1 [4] = biological target: T4, Sphingosine kinase 1 (Homo sapiens, UniProt Q9NYA1); assay: Inhibition of recombinant human SPHK1 using sphingosine as substrate in presence ATP; procedure, shortened: as §1
T4 sequence (Q9NYA1 whole entry): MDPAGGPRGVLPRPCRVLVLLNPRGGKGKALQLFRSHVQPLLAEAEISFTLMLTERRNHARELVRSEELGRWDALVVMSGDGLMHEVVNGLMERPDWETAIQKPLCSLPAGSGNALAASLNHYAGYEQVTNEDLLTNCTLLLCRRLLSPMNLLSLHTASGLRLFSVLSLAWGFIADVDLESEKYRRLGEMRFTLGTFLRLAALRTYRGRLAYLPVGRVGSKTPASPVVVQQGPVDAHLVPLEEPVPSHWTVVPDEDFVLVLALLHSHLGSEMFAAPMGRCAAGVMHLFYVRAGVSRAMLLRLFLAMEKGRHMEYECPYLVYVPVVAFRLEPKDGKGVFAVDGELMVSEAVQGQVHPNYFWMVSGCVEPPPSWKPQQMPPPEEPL

[5] = Selectivity ratio of Ki for recombinant human SPHK1 to Ki for recombinant mouse SPHK2
[6] = biological target: T1, Sphingosine kinase 2 (Homo sapiens); assay: Inhibition of SPHK2 in human U937 cells assessed as decrease in S1P levels after 2 hrs by LC-MS/MS analysis; format: cell-based
Procedure, shortened: (§2)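 U937 human histiocytic lymphoma cells (express both SphK isotypes) incubated with compound for 2 h, pelleted, lysed; 2–3 × 10⁶ cells extracted in methanol:chloroform (3:1) with D7-S1P/D7-sphingosine internal standards, KOH hydrolysis, then S1P and sphingosine measured by LC-MS-MS. Expressed as pmol per 10⁶ cells; duplicate experiments; unpaired t test against control.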

[7] = biological target: T1, Sphingosine kinase 2 (Homo sapiens); assay: Inhibition of SPHK2 in human U937 cells assessed as effect on sphingosine levels at 0.1 to 1 uM after 2 hrs by LC-MS/MS analysis; format: cell-based; procedure, shortened: as §2
Mus musculus [8] = assay: In vivo inhibition of SPHK2 in C57BL/6J mouse assessed as increase in S1P levels at 10 mg/kg, ip after 2 to 6 hrs by LC-MS/MS analysis; format: functional, organism-based
Procedure, shortened: (§3)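 Single intraperitoneal dose of 10 mg/kg in C57BL6/j mice, groups of 3 to 4; vehicle controls received an equal volume of 2% hydroxypropyl-β-cyclodextrin. Blood was sampled at set time points over 24 h. Whole blood (10 μl) was extracted in methanol:chloroform (3:1) with D7-S1P and D7-sphingosine internal standards, base-hydrolysed with KOH, and S1P quantified by reverse-phase C18 LC-MS-MS.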

Mus musculus [9] = assay: In vivo inhibition of SPHK2 in C57BL/6J mouse assessed as increase in S1P levels at 10 mg/kg, ip after 24 hrs by LC-MS/MS analysis; format: functional, organism-based; procedure, shortened: as §3
[10] = biological target: T1, Sphingosine kinase 2 (Homo sapiens); assay: Inhibition of SPHK2 in human U937 cells assessed as effect on sphingosine levels at 0.3 to 1 uM after 2 hrs by LC-MS/MS analysis; format: cell-based; procedure, shortened: as §2
[11] = biological target: T1, Sphingosine kinase 2 (Homo sapiens); assay: Inhibition of recombinant human SPHK2 using sphingosine as substrate up to 1 uM after 30 mins in presence of gamma-[32P]-ATP by liquid scintillation counting
Sphingosine kinase 1 [12] = biological target: T4, Sphingosine kinase 1

Compound | Activity [1] [%] | further results
N=C(N)N1CCC[C@H]1Cc1nc(-c2ccc(Nc3nc(-c4cccc(Br)c4)cs3)cc2)no1 | 44 | 
N=C(N)N1CCC[C@H]1Cc1nc(-c2ccc(Nc3nc(-c4cc(F)cc(C(F)(F)F)c4)cs3)cc2)no1 | 30 | Ki (Sphingosine kinase 2 [2]): 170 nM
N=C(N)N1CCC[C@H]1Cc1nc(-c2ccc(Nc3nc(-c4cc(C(F)(F)F)cc(C(F)(F)F)c4)cs3)cc2)no1 | 63 | 
N=C(N)N1CCC[C@H]1Cc1nc(-c2ccc(Nc3nc(-c4ccc(OC(F)(F)F)cc4)cs3)cc2)no1 | 44 | Ki (Sphingosine kinase 2 [2]): 250 nM
COc1ccc(-c2csc(Nc3ccc(-c4noc(C[C@@H]5CCCN5C(=N)N)n4)cc3)n2)cc1 | 100 | 
N=C(N)N1CCC[C@H]1Cc1nc(-c2ccc(Nc3nc(-c4ccccc4C(F)(F)F)cs3)cc2)no1 | 72 | 
N=C(N)N1CCC[C@H]1Cc1nc(-c2ccc(Nc3nc(-c4ccc(C(F)(F)F)cc4)cs3)cc2)no1 | 36 | Ki (Sphingosine kinase 2 [2]): 390 nM
CCCCCCCCc1ccc2cc(-c3noc(C4CCCN4C(=N)N)n3)ccc2c1 (single isomer, unassigned) |  | Ki (Sphingosine kinase 2 [3]): 1300 nM; Ki (Sphingosine kinase 1 [4]): 12000 nM; Ratio Ki [5]: 10
N=C(N)N1CCC[C@H]1Cc1nc(-c2ccc(Nc3nc(-c4ccc(-c5ccccc5)cc4)cs3)cc2)no1 | 27 | Ki (Sphingosine kinase 2 [2]): 90 nM; inhibition [6]: Dose-dependent effect; inhibition [7]: Active; inhibition (Mus musculus [8]): Active; inhibition (Mus musculus [9]): inactive; inhibition [10]: Active
N=C(N)N1CCC[C@H]1Cc1nc(-c2ccc(Nc3nc(-c4cccnc4)cs3)cc2)no1 | 94 | 
COc1cccc(-c2csc(Nc3ccc(-c4noc(C[C@@H]5CCCN5C(=N)N)n4)cc3)n2)c1 | 100 | 
N=C(N)N1CCC[C@H]1Cc1nc(-c2ccc(Nc3nc(-c4ccc(Br)cc4)cs3)cc2)no1 | 46 | 
N=C(N)N1CCC[C@H]1Cc1nc(-c2ccc(Nc3nc(-c4cccc(C(F)(F)F)c4)cs3)cc2)no1 | 28 | Ki (Sphingosine kinase 2 [2]): 90 nM; inhibition [6]: Dose-dependent effect; inhibition [7]: Active
N=C(N)N1CCC[C@H]1Cc1nc(-c2ccc(Nc3nc(-c4ccc(-c5ccc(F)cc5)cc4)cs3)cc2)no1 | 31 | 
N=C(N)N1CCC[C@H]1Cc1nc(-c2ccc(Nc3nc(-c4cccc(OC(F)(F)F)c4)cs3)cc2)no1 | 82 | 
CCCCCOc1ccc2cc(-c3noc([C@H]4[C@@H](O)CCN4C(=N)N)n3)ccc2c1 |  | Ki (Sphingosine kinase 1 [12]): 730 nM
N=C(N)N1CCC[C@H]1Cc1nc(-c2ccc(Oc3nc(-c4ccc(C(F)(F)F)cc4)cs3)cc2)no1 | 55 | 
N=C(N)N1CCC[C@H]1Cc1nc(-c2ccc(Nc3nc(-c4ccccc4F)cs3)cc2)no1 | 44 | 
Cc1ccc(-c2csc(Nc3ccc(-c4noc(C[C@@H]5CCCN5C(=N)N)n4)cc3)n2)cc1 | 80 | 
N=C(N)N1CCC[C@H]1Cc1nc(-c2ccc(Nc3nc(-c4cc5ccccc5o4)cs3)cc2)no1 | 67 | 
N=C(N)N1CCC[C@H]1Cc1nc(-c2ccc(Nc3nc(-c4ccc(F)cc4)cs3)cc2)no1 | 55 | 

More lines, main results first:

Activity [1] [%] | Compound | further results
45 | N=C(N)N1CCC[C@H]1Cc1nc(-c2ccc(Nc3nc(-c4cccc(Cl)c4)cs3)cc2)no1 | 
100 | COc1ccc(-c2csc(Nc3ccc(-c4noc(C[C@@H]5CCCN5C(=N)N)n4)cc3)n2)cc1OC | 
33 | N=C(N)N1CCC[C@H]1Cc1nc(-c2ccc(Nc3nc(-c4ccc(F)c(C(F)(F)F)c4)cs3)cc2)no1 | Ki (Sphingosine kinase 2 [2]): 170 nM
45 | N=C(N)N1CCC[C@H]1Cc1nc(-c2ccc(Nc3nc(-c4cccc(F)c4)cs3)cc2)no1 | 
73 | N=C(N)N1CCC[C@H]1Cc1nc(-c2ccc(Nc3nc(-c4cccc(-c5ccccc5)c4)cs3)cc2)no1 | 
71 | COc1ccc(-c2csc(Nc3ccc(-c4noc(C[C@@H]5CCCN5C(=N)N)n4)cc3)n2)cc1Cl | 
67 | Cc1ccc(-c2csc(Nc3ccc(-c4noc(C[C@@H]5CCCN5C(=N)N)n4)cc3)n2)cc1C | 
51 | N=C(N)N1CCC[C@H]1Cc1nc(-c2ccc(Nc3nc(-c4ccc(F)c(F)c4)cs3)cc2)no1 | 
83 | N=C(N)N1CCC[C@H]1Cc1nc(-c2ccc(Nc3nc(-c4ccccc4)cs3)cc2)no1 | 
85 | N=C(N)N1CCC[C@H]1Cc1nc(-c2ccc(Nc3nc(-c4ccc(-c5cccc(C(F)(F)F)c5)cc4)cs3)cc2)no1 | 
100 | CN(c1ccc(-c2noc(C[C@@H]3CCCN3C(=N)N)n2)cc1)c1nc(-c2ccc(-c3ccccc3)cc2)cs1 | inhibition [11]: inactive
96 | N=C(N)N1CCC[C@H]1Cc1nc(-c2ccc(Nc3nc(-c4ccc(-c5ccc(C(F)(F)F)cc5)cc4)cs3)cc2)no1 | 
43 | N=C(N)N1CCC[C@H]1Cc1nc(-c2ccc(Nc3nc(-c4cc(F)cc(F)c4)cs3)cc2)no1 | 
46 | N=C(N)N1CCC[C@H]1Cc1nc(-c2ccc(Nc3nc(-c4ccc(Cl)c(Cl)c4)cs3)cc2)no1 | 
51 | N=C(N)N1CCC[C@H]1Cc1nc(-c2ccc(Nc3nc(-c4ccc(Cl)cc4)cs3)cc2)no1 | 
48 | N=C(N)N1CCC[C@H]1Cc1nc(-c2ccc(Nc3nc(-c4cc(C(F)(F)F)ccc4F)cs3)cc2)no1 | 
94 | N=C(N)N1CCC[C@H]1Cc1nc(-c2ccc(Nc3nc(-c4ccncc4)cs3)cc2)no1 | 
